According to ChEMBL document CHEMBL4513216, “Probing the Open Global Health Chemical Diversity Library for Multistage-Active Starting Points for Next-Generation Antimalarials” (ACS Infect Dis, 2020):

Test: Toxicity liver stage against HepG2, at 10uM
Format: cell-based
Parameters: test concentration 10 uM, cell line HepG2-A16-CD81EGFP
Settings: human, HepG2-A16-CD81EGFP cells; read-out: INHIBITION
Outline: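 Uninfected HepG2-A16-CD81EGFP cells, 3 × 10^3 per well, 1536-well, plated on prespotted compound at 10 μM final, parasite-free screening media added to match infected plates; puromycin 10 μM positive, DMSO 0.5% negative; run in parallel with 48 h PbLuc assay at 37 °C, 5% CO2; viability by CellTiter-Glo luminescence, normalized to controls.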

SMILES	cytotoxicity at 10 µM
CN(C)C(=O)CN(C)C(=O)c1cnc(Cc2ccc(F)cc2)s1	8.66%
O=C(NC1CCCC1)c1cc(C2CCCNC2)n[nH]1 (stereo not given)	5.27%
COCCc1noc(CN2CCCC2Cn2nc(C)cc2C)n1 (stereo not given)	-1.92%
Cc1nc(CN2CCN(CCCc3ccccc3)CC2)no1	11.7%
COCCO[C@H]1CCN(c2cc(OC)ncn2)[C@H]1Cc1ccncc1	-146%
CN(C)S(=O)(=O)c1ccc(-c2nc(C#N)c(NC(C)(C)C)o2)o1	-12.3%
CN(C)C(=O)CC1CC2(CCN(c3ncccn3)CC2)c2ccccc21 (stereo not given)	-16.7%
Cc1nc(CN(C)C(=O)Nc2cccc(COC(C)C)c2C)no1	3.95%
COc1ccc(Cl)cc1-n1cnc(CCNC(C)=O)c1	2.29%
c1cnc(Nc2ccc(C3CCCCN3Cc3ccncc3)cn2)nc1 (stereo not given)	-1.57%
Fc1cnc(N2CCOCC3(CCCN(c4nncs4)C3)C2)nc1 (stereo not given)	2.01%
CCNC(=O)N(C)CCCc1n[nH]c(N)c1C#N	10.3%
O=C(NCc1cccs1)c1nc2c(o1)CN(C(=O)c1cccnc1)C2	-6.04%
COCCNC(=O)CN(C)CCn1nc2ccccn2c1=O	-156%
NC(=O)N1CCCN(CCc2nc(-c3cccc(Cl)c3)no2)CC1	14.8%
CN(C)c1nccc(CNS(=O)(=O)c2cc(Cl)cc(Cl)c2)n1	-138%
CC(C)C(C(N)=O)c1cccc(Cl)c1 (stereo not given)	3.82%
O=C(NCC1CC1)C1CSCN1S(=O)(=O)c1ccccc1F (stereo not given)	5.02%
COc1ccccc1C(O)CNC(=O)Nc1ccccn1 (stereo not given)	-11.9%
N[C@H]1CN(C(=O)c2ccc(CO)cc2)C[C@@H]1C1CC1	2.56%
CCCC1CCCN(Cc2csc(-c3ncccn3)n2)CC1 (stereo not given)	13.6%
CC(C)c1noc(CN2CCOCC2C)n1 (stereo not given)	3.95%
O=C(O)[C@@H]1OCC(=O)N(Cc2cccc(Cl)c2)[C@@H]1c1ccccc1	3.94%
CCn1cnnc1CNC(=O)N1CCC(C)CC1	2.64%
CCCS(=O)(=O)N1CCCC(c2cccc(C(=O)O)c2)C1 (stereo not given)	6.09%
Cn1cc(CN2CCC(c3cc(CCO)[nH]n3)C2)cn1 (stereo not given)	3.19%
O=C(N1CCOCC1)[C@@]12CCO[C@@H]1CCN(Cc1cccc(F)c1)C2	10.8%
CC(=O)N1CCC(Cc2cnc(-c3c(C)n[nH]c3C)cn2)C1 (stereo not given)	-1.88%

SMILES	cytotoxicity at 10 µM
Cc1ccc(CN2CC[C@@H]3OCCN(S(C)(=O)=O)[C@H]3CC2)s1	3.91%
Cn1cc(S(=O)(=O)NCCc2ccsc2)cn1	5.26%
CCN(CC)CCCNCc1cc2cccc(C)c2[nH]c1=O	-7.06%
CN(C)S(=O)(=O)N1CCCC(c2nccnc2-c2cccc(Cl)c2)C1 (stereo not given)	8.23%
Cc1nn(C)c(C)c1NC(=O)CNC(c1ccccc1)C1CCC1 (stereo not given)	1.44%
Cc1nc(C)n(CC2CCCN(CCCS(=O)(=O)N(C)C)C2)n1 (stereo not given)	-3.15%
Cc1c[nH]cc1C(=O)N1CCN(CCc2cccs2)CC1	-6.8%
CC(=O)N1Cc2nccn2CC(CNC(=O)c2cnccn2)C1 (stereo not given)	-144%
CC(c1cncs1)N(C)Cc1ccc(CCC(C)(C)O)cc1 (stereo not given)	4.68%
CCS(=O)(=O)N1CCCC2(CCCN2Cc2cccc(F)c2)C1 (stereo not given)	-141%
Cc1nc(C)c(CN2CCOC[C@H](Oc3cnccn3)C2)s1	-5.33%
CCN1C(=O)[C@]2(CC[C@@H]3CN(S(=O)(=O)CC(C)C)C[C@@H]32)N=C1C	-78.2%
OCCCN1CCc2[nH]nc(C(c3ccccc3)c3ccccc3)c2C1	-0.869%
CCCN1CCCN(c2ncccc2C(=O)N2CCCCC2)CC1	0.503%
CC(C)c1ocnc1C(=O)N1CCC2(CC1)OCCO2	0.0416%
COc1ccccc1N1CC(NC(=O)Cn2cc(C)nn2)CC1=O (stereo not given)	11.6%
CC(C)(C)c1n[nH]c(C2CN(C(=O)CCc3ccco3)CCO2)n1 (stereo not given)	-8.24%
CN(C)C(=O)c1ccc(NCCNc2ccc3ccccc3n2)nc1	4.63%
CCCc1ccc(CN2CCC3(CCC(=O)N(C(C)C(=O)O)C3)CC2)o1 (stereo not given)	-2.69%
CC(=O)N1CC2(CCN(Cc3ccc(Cl)cc3)C2)Cc2ccccc21 (stereo not given)	7.74%
Cc1noc(C)c1CN1CCC2(CC1)CC(Oc1cccnc1)CO2 (stereo not given)	17.8%
CN(C)CCN1CC(C(=O)NCc2ccc(C#N)cc2)CC1=O (stereo not given)	-6.02%
CC(C)(C)C(=O)Nc1ccc(Oc2ccsc2C(=O)O)cc1	7.26%
Cc1cccn2c(=O)cc(CN3CCCC3Cn3cccn3)nc12 (stereo not given)	-4.55%
O=C1CCC(=O)N1CCN1CCC(=Cc2ccccc2)CC1	8.82%
Cc1cc2nc(C(C)C)cc(N3CCC(O)CC3)n2n1	-8.63%
CC(C)N(C)Cc1nnc2n1CCN(CC1CC1)CC2	0.319%
